Data on 25 compounds can be found in ChEMBL document CHEMBL1255504, “Functional profiling of p53-binding sites in Hdm2 and Hdmx using a genetic selection system” (Bioorg Med Chem, 2010).

What is called inhibition is the relative decrease from the control value, in per cent. In general, IC50 refers to the concentration that gives 50% inhibition.

Active and inactive are the calls of the source. No cut-off for these calls is given here. Where a SMILES comes first, the peptide text is derived from it. The star is where a group is joined. Isobutyryl = CC(C)C(=O)*; Piperidide = C1CCN(*)CC1; Cbz = O=C(OCc1ccccc1)*; PhAc = O=C(Cc1ccccc1)*; Boc = CC(C)(C)OC(=O)*; NHBn = c1ccc(CN*)cc1; Piv = CC(C)(C)C(=O)*; NHtBu = CC(C)(C)N*

Series [1] has as its target T1, E3 ubiquitin-protein ligase Mdm2 (Homo sapiens, UniProt Q00987). The series can be described thus: Inhibition of GST-tagged p53 binding to Hdm2 by ELISA. (An ELISA detects its analyte on a solid surface through an enzyme-linked reagent.)
The nature of series [2]: Solubility of the compound. It counts as physicochemical.
The target in series [3] is T2, Protein Mdm4 (Homo sapiens) (UniProt O15151).
T2 sequence (whole entry): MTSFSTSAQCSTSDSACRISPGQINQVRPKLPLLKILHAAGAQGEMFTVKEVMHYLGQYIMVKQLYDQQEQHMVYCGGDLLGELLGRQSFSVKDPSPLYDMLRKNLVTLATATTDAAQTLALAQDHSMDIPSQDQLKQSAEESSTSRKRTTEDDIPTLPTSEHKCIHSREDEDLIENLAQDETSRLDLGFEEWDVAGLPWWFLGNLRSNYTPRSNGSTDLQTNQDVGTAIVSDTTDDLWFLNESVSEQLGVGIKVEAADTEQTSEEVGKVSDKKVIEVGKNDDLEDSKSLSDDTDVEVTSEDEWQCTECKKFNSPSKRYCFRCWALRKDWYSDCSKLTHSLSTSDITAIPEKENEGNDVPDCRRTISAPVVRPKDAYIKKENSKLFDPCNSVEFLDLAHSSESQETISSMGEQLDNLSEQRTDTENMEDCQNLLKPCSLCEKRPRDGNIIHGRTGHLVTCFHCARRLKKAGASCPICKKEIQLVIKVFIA
Nature of the series: Inhibition of GST-tagged MDMX expressed in Escherichia coli harboring integrated p53-MDMX protein assessed as enzyme-p53 interaction by beta-galactosidase assay. More on the design: concentration or dose not given beside the values. To be noted: concentration not given here. A digest of the protocol: (§1)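 E. coli reporter strain SNS126 (HIS3-KanR-lacZ) carrying chromosomally integrated DBD-fusion repressor halves (Hdm2–p53 or Hdmx–p53), transformed with SICLOPPS cyclic-peptide constructs and tested in both native and opposite strains. Cells grown on solid LB with 32 µM IPTG plus 9.7 µM L-arabinose; β-galactosidase measured by ONPG hydrolysis. % derepression = percent β-galactosidase enhancement relative to unrepressed (DBD-only) control.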

For series [4], the target named is T2, Protein Mdm4 (Homo sapiens). Nature of the series: Inhibition of GST-tagged MDMX expressed in Escherichia coli harboring integrated p53-Hmd2 protein assessed as enzyme-p53 interaction by beta-galactosidase assay. More on the design: concentration or dose not given beside the values. To be noted: concentration not given here. In outline:
as §1

Series [5] shares this target. Nature of the series: Inhibition of GST-tagged MDMX expressed in Escherichia coli harboring integrated p53-MDMX protein assessed as blockade of enzyme-p53 interaction by beta-galactosidase assay. The note with it: concentration not given here. The arrangement: concentration or dose not given beside the values. In outline:
as §1

The target is the same in series [6]. Nature of the series: Inhibition of GST-tagged MDMX expressed in Escherichia coli harboring integrated p53-Hmd2 protein assessed as blockade of enzyme-p53 interaction by beta-galactosidase assay. The note with it: concentration not given here. In outline: as §1
For series [7] the target is unchanged. Nature of the series: Inhibition of GST-tagged MDMX expressed in Escherichia coli harboring integrated p53-MDMX protein assessed as enhancement of enzyme-p53 interaction by beta-galactosidase assay. More on the design: concentration or dose not given beside the values. To be noted: concentration not given here. In outline:
as §1

Series [8] has the same target. The series can be described thus: Inhibition of GST-tagged MDMX expressed in Escherichia coli harboring integrated p53-Hmd2 protein assessed as enhancement of enzyme-p53 interaction by beta-galactosidase assay. To be noted: concentration not given here. The arrangement: concentration or dose not given beside the values. In outline: as §1
Series [9] concerns the target T1, E3 ubiquitin-protein ligase Mdm2. The series can be described thus: Inhibition of GST-tagged Hdm2 expressed in Escherichia coli harboring integrated p53-Hmd2 protein assessed as enhancement of enzyme-p53 interaction by beta-galactosidase assay. To be noted: concentration not given here. A digest of the protocol:
as §1
Target sequence in this assay (Q00987 whole entry, looked up): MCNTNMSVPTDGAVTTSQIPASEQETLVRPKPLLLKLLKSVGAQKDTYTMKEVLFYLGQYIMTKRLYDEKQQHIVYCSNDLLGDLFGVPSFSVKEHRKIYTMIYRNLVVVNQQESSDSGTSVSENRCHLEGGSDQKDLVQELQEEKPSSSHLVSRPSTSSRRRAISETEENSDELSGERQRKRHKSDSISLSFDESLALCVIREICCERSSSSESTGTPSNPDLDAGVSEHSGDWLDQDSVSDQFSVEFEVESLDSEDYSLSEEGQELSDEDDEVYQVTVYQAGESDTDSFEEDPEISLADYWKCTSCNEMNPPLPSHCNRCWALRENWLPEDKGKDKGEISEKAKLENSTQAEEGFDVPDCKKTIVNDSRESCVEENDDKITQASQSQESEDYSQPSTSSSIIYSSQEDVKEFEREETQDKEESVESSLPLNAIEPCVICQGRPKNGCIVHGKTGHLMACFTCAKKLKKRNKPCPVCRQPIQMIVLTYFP

Series [10] has the same target. Nature of the series: Inhibition of GST-tagged Hdm2 expressed in Escherichia coli harboring integrated p53-MDMX protein assessed as enhancement of enzyme-p53 interaction by beta-galactosidase assay. To be noted: concentration not given here. A digest of the protocol: as §1
Target sequence in this assay (Q00987 whole entry, looked up): as above
Series [11] has the same target. The series can be described thus: Inhibition of GST-tagged Hdm2 expressed in Escherichia coli harboring integrated p53-MDMX protein assessed as enzyme-p53 interaction by beta-galactosidase assay. To be noted: concentration not given here. In outline: as §1
Target sequence in this assay (Q00987 whole entry, looked up): as above
For series [12] the target is unchanged. The series can be described thus: Inhibition of GST-tagged Hdm2 expressed in Escherichia coli harboring integrated p53-Hmd2 protein assessed as enzyme-p53 interaction by beta-galactosidase assay. The note with it: concentration not given here. In outline:
as §1
Target sequence in this assay (Q00987 whole entry, looked up): as above

Series [13] has the same target. Nature of the series: Inhibition of GST-tagged Hdm2 expressed in Escherichia coli harboring integrated p53-MDMX protein assessed as blockade of enzyme-p53 interaction by beta-galactosidase assay. To be noted: concentration not given here. In outline: as §1
Target sequence in this assay (Q00987 whole entry, looked up): as above
Series [14] shares this target. The series can be described thus: Inhibition of GST-tagged Hdm2 expressed in Escherichia coli harboring integrated p53-Hmd2 protein assessed as blockade of enzyme-p53 interaction by beta-galactosidase assay. The note with it: concentration not given here. In outline: as §1
Target sequence in this assay (Q00987 whole entry, looked up): as above

Regarding `CC(C)(C)OC(=O)N[C@@H](CCCNC(=N)N)C(=O)N[C@@H](Cc1c[nH]c2ccccc12)C(=O)N[C@@H](Cc1ccccc1)C(=O)N1CCCCC1`, in [1], the inhibition result was “inactive”.
As for `CC(C)COC(=O)N[C@@H](CCCNC(=N)N)C(=O)N[C@@H](Cc1c[nH]c2ccccc12)C(=O)N[C@@H](Cc1ccccc1)C(=O)NC(C)(C)C`, the inhibition entry in series [1] is “inactive”.
For `CC(C)COC(=O)N[C@@H](CCCNC(=N)N)C(=O)N[C@@H](Cc1c[nH]c2ccccc12)C(=O)N[C@@H](Cc1ccccc1)C(=O)NCc1ccccc1`, the inhibition entry in series [1] was “inactive”.
Same read-out and setting: the value for `CC(C)(C)OC(=O)N[C@@H](CCCNC(=N)N)C(=O)N[C@@H](Cc1c[nH]c2ccccc12)C(=O)N[C@@H](Cc1ccccc1)C(=O)NCc1ccccc1` (Boc-Arg-Trp-Phe-NHBn) was “inactive”.
Still for that read-out and setting: the value for `CC(C)(C)NC(=O)[C@H](Cc1ccccc1)NC(=O)[C@H](Cc1c[nH]c2ccccc12)NC(=O)[C@H](CCCNC(=N)N)NC(=O)OC(C)(C)C` (Boc-Arg-Trp-Phe-NHtBu) was “inactive”.
As for `CC(C)[C@H](NC(=O)[C@H](Cc1ccc(O)cc1)NC(=O)[C@H](Cc1ccc(O)cc1)NC(=O)[C@H](Cc1ccccc1)NC(=O)OC(C)(C)C)C(=O)N1CCCCC1` (Boc-FYYV-Piperidide), the solubility entry in series [2] is recorded as “Insoluble”.
On the same count and under the same terms, the value for `CC[C@H](C)[C@H](NC(=O)OC(C)(C)C)C(=O)N[C@@H](Cc1ccccc1)C(=O)N[C@@H](Cc1ccc(O)cc1)C(=O)N[C@@H](Cc1ccc(O)cc1)C(=O)N[C@H](C(=O)N1CCCCC1)C(C)C` (Boc-IFYYV-Piperidide) was “Insoluble”.
Take `N=C(N)NCCC[C@H](NC(=O)OCc1ccccc1)C(=O)N[C@@H](Cc1c[nH]c2ccccc12)C(=O)N[C@@H](Cc1ccccc1)C(=O)NCc1ccccc1` (Cbz-Arg-Trp-Phe-NHBn): the inhibition result in [1] is “inactive”.
For `N=C(N)NCCC[C@H](NC(=O)OCc1ccccc1)C(=O)N[C@@H](Cc1c[nH]c2ccccc12)C(=O)N[C@@H](Cc1ccccc1)C(=O)N1CCCCC1` (Cbz-Arg-Trp-Phe-Piperidide), the inhibition entry in series [1] was “inactive”.
The same measure, in the same setting: the value for `CC(C)C(=O)N[C@@H](CCCNC(=N)N)C(=O)N[C@@H](Cc1c[nH]c2ccccc12)C(=O)N[C@@H](Cc1ccccc1)C(=O)NCc1ccccc1` (Isobutyryl-Arg-Trp-Phe-NHBn) was “inactive”; that for `CC(C)C(=O)N[C@@H](CCCNC(=N)N)C(=O)N[C@@H](Cc1c[nH]c2ccccc12)C(=O)N[C@@H](Cc1ccccc1)C(=O)NC(C)(C)C` (Isobutyryl-Arg-Trp-Phe-NHtBu) was “inactive”.
The same measure, in the same setting: the value for `N=C(N)NCCC[C@H](NC(=O)Cc1ccccc1)C(=O)N[C@@H](Cc1c[nH]c2ccccc12)C(=O)N[C@@H](Cc1ccccc1)C(=O)NCc1ccccc1` (PhAc-Arg-Trp-Phe-NHBn) was “inactive”; that for `CC(C)(C)NC(=O)[C@H](Cc1ccccc1)NC(=O)[C@H](Cc1c[nH]c2ccccc12)NC(=O)[C@H](CCCNC(=N)N)NC(=O)Cc1ccccc1` (PhAc-Arg-Trp-Phe-NHtBu) was “inactive”; that for `CC(C)(C)C(=O)N[C@@H](CCCNC(=N)N)C(=O)N[C@@H](Cc1c[nH]c2ccccc12)C(=O)N[C@@H](Cc1ccccc1)C(=O)NCc1ccccc1` (Piv-Arg-Trp-Phe-NHBn) was “inactive”.
Still for that read-out and setting: the value for `CC(C)(C)NC(=O)[C@H](Cc1ccccc1)NC(=O)[C@H](Cc1c[nH]c2ccccc12)NC(=O)[C@H](CCCNC(=N)N)NC(=O)C(C)(C)C` (Piv-Arg-Trp-Phe-NHtBu) was “inactive”.
For the compound `CC[C@H](C)[C@@H]1NC(=O)[C@H](C)NC(=O)[C@H](C(C)C)NC(=O)[C@H](Cc2ccc(O)cc2)NC(=O)[C@H](Cc2ccc(O)cc2)NC(=O)[C@H](Cc2ccccc2)NC1=O` (cyclo(AIFYYV)), in [1], the Activity result was “Dose-dependent effect” and the IC50 was 209 µM.
As to H-CDLRWF-OH, the inhibition in series [3] was determined as 86%; in [4], 37%; in [5], 76%; in series [6], 6%; in series [7], 45%; in [8] it was 4%.
H-CHLRWL-OH: the inhibition in [3] stood at 75%; in series [4] it was 41%; in series [5], 58%; in series [6], 10%; in series [7], 34%; in series [8], 7%.
Consider H-CIFYYV-OH, for which the inhibition was determined as 34% in series [9]; 24% in series [10]; 66% in series [11]; 67% in series [12]; 42% in series [13]; 51% in [14].
With H-CIWWYM-OH, the inhibition in series [9] was 8%; in series [10], 29%; in series [11] it was 70%; in series [12], 41%; in series [13], 49%; in series [14], 12%.
For the compound H-CKAVLF-OH, the inhibition turned out to be 71% in [3]; 38% in series [4]; 51% in series [5]; 7% in [6]; 30% in series [7]; 5% in series [8].
H-CLFFNY-OH: the inhibition in [3] was determined as 69%; in [4], 45%; in series [5], 47%; in [6] it was 18%; in series [7], 28%; in series [8], 12%.
With H-CLWWYM-OH, the inhibition came out at 12% in series [9]; 24% in series [10]; 65% in [11]; 45% in [12]; 41% in series [13]; 18% in series [14].
With H-CMFYYI-OH, the inhibition is 12% in series [9]; 22% in series [10]; 63% in series [11]; 45% in series [12]; 37% in [13]; 18% in [14].
With H-CRLLDF-OH, the inhibition in [3] is 70%; in series [4], 38%; in series [5] it was 49%; in [6], 7%; in [7], 29%; in series [8], 5%.
